# The source made the active and inactive calls.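 Rule for the calls: active = half-maximal potency under 10 µM when retested across doses; inactive = the rest.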
# Target: Cannabinoid receptor 1 (Homo sapiens) (UniProt P21554)
# Test: human CB1 agonism via arrestin-GFP redistribution – imaging, U2OS cells, beta-arrestin-GFP, powder samples, SAR follow-up (AID 2341)
# Conditions: U2OS CB1 beta-arrestin-GFP translocation imaging
# In short: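 Material – U2OS cells stably co-expressing human CB1 and β-arrestin-GFP · Buffer or medium – serum-free MEM · Compound – 10 doses, 62 nM–32 µM, 0.31% DMSO · Schedule – compound exposure 60 min at 37 °C · Repeats – duplicate wells per dose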
# Sequence of Cannabinoid receptor 1 (Homo sapiens) (P21554 whole entry, looked up): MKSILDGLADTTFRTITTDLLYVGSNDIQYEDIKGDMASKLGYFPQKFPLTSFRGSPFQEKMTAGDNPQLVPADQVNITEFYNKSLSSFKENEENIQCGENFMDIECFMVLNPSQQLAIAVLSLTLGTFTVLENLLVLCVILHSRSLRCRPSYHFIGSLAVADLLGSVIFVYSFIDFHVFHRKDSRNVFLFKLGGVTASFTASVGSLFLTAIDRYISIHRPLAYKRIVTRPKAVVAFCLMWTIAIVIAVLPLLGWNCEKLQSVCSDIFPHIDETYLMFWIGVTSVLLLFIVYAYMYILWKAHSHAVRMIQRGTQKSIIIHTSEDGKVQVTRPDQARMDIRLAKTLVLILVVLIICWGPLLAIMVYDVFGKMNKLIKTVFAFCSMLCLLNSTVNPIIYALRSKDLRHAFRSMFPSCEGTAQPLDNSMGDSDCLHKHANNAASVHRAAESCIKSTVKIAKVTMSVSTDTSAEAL
row,EC50,Compound
1,> 32 µM (inactive),CCCN(CCC)Cc1c(C(=O)NN=C/C(C)=C\c2ccccc2)nnn1-c1nonc1N
2,> 32 µM (inactive),COc1cc2c(cc1NC(=O)CSc1ccccc1)oc1ccccc12
3,> 32 µM (inactive),COc1ccc(S(=O)(=O)N2CCOCC2)cc1NC(=O)c1cc2c(s1)CCCC2
4,> 32 µM (inactive),COc1ccc2cc(C)c3nnc(SCC(=O)Nc4nc(-c5ccc(F)cc5)cs4)n3c2c1
5,> 32 µM (inactive),CC(C)NS(=O)(=O)c1ccc(NC(=S)NC(=O)c2ccc(-c3ccccc3)cc2)cc1
6,> 32 µM (inactive),C/C(C=NNC(=O)c1nnn(-c2nonc2N)c1CN1CCC(C)CC1)=C/c1ccccc1
7,> 32 µM (inactive),CN(C)S(=O)(=O)c1ccc(N2CCCC2)c(C(=O)N2CCN(c3ccc([N+](=O)[O-])cc3)CC2)c1
8,> 32 µM (inactive),COc1ccccc1/C=C/C(=O)NC(=S)Nc1ccc(S(=O)(=O)N(C)c2ccccc2)cc1
9,> 32 µM (inactive),C=CCN(CC=C)S(=O)(=O)c1ccc(NC(=S)NC(=O)c2ccc(-c3ccccc3)cc2)cc1
10,> 32 µM (inactive),Cc1occc1C(=O)Nc1ccc(OCc2ccccc2)cc1
11,> 32 µM (inactive),CCCN(CCC)Cc1c(C(=O)NN=Cc2c[nH]c3ccccc23)nnn1-c1nonc1N
12,> 32 µM (inactive),O=C(CSc1nc2ccccc2s1)N1c2ccccc2Sc2ccc(C(F)(F)F)cc21
13,> 32 µM (inactive),CCCN(CCC)Cc1c(C(=O)NN=C/C(C)=C\c2ccco2)nnn1-c1nonc1N
14,> 32 µM (inactive),COc1ccc2c(c1)cc(C)c1nnc(SCC(=O)N(C)c3nc(-c4ccccc4)cs3)n12
15,> 32 µM (inactive),O=C(CSc1nc2ccccc2s1)N1c2ccccc2Sc2ccc(Cl)cc21
16,> 32 µM (inactive),COc1cc2c(cc1NC(=O)C(C)Sc1ccc(NC(C)=O)cc1)oc1ccccc12 (stereo unspecified)
17,> 32 µM (inactive),CC(C)Oc1ccc(S(=O)(=O)N2CCOCC2)cc1NC(=O)c1ccc(N2CCCC2=O)cc1
18,> 32 µM (inactive),CC(Sc1nc2cc(Cl)ccc2s1)C(=O)Nc1cccc(S(=O)(=O)N2CCOCC2)c1 (stereo unspecified)
19,> 32 µM (inactive),Cc1cccc(N2CCN(C(=O)c3cc(S(=O)(=O)N(C)C)ccc3N3CCCC3)CC2)c1C
20,> 32 µM (inactive),CC(C)=CC(=O)Nc1ccc(OCc2ccccc2)cc1
21,> 32 µM (inactive),COc1ccc(-c2csc(NC(=O)CSc3nnc4c(C)cc5ccccc5n34)n2)cc1

# — PubChem BioAssay AID2341 (Sanford-Burnham Center for Chemical Genomics, 2010)
